Experimental data published in ChEMBL document CHEMBL2406919, “On the antibiotic and antifungal activity of pestalone, pestalachloride A, and structurally related compounds” (2013).
Converted amounts (≈) assume the structure as drawn.

Key:
Assay type in all cases: functional
Staphylococcus aureus [1] = assay: Antimicrobial activity against community acquired Staphylococcus aureus MW2 after 24 hrs by microdilution method; settings: MW2, 24 h
How it was run: (§1)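 CLSI (M7-A6) broth microdilution with 2-fold serial compound dilutions in Mueller−Hinton broth. Inoculum was 10⁵ cfu/mL, with vancomycin as control. After 24 h at 37 °C, MIC was read as the lowest concentration inhibiting visible growth.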

Staphylococcus aureus [2] = assay: Antimicrobial activity against Staphylococcus aureus ATCC 29213 after 24 hrs by microdilution method; settings: ATCC 29213, 24 h; how it was run: as §1
Staphylococcus aureus [3] = assay: Antimicrobial activity against epidemic community acquired methicillin-resistant Staphylococcus aureus USA300 after 24 hrs by microdilution method; settings: USA300, 24 h
How it was run: (§2)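 CLSI broth microdilution (M7-A6) with 2-fold serial compound dilutions in Mueller–Hinton broth. Inoculum 10⁵ cfu/mL. Strains came from NARSA, stored at −70 °C and revived on Mueller–Hinton agar days before testing. After 24 h at 37 °C, MIC read as the lowest concentration preventing visible growth. Vancomycin served as control.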

[4] = Antifungal activity against Phytophthora cryptogea after 3 to 5 days by photometric method
How it was run: (§3)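 Test compound in methanol with alkylaryl polyglycol ether emulsifier was dried in wells, then liquid potato dextrose medium with spores or mycelium of the test organism was added. Incubated 3−5 days shaking at 20 °C, 85% relative humidity. Growth was taken as the change in extinction at 620 nm before and after incubation. ED₅₀ (50% growth inhibition, ppm = μg/mL) came from a dose−response curve against untreated control.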

Pseudomonas fluorescens = assay: Antifungal activity against Pseudomonas fluorescens after 3 to 5 days by photometric method; settings: read-out: ED50 (the source's name); how it was run: as §3
Alternaria mali = assay: Antifungal activity against Alternaria mali after 3 to 5 days by photometric method; settings: read-out: ED50 (the source's name); how it was run: as §3
[5] = Antifungal activity against Leptosphaeria nodorum after 3 to 5 days by photometric method; how it was run: as §3
Staphylococcus aureus [6] = assay: Antimicrobial activity against hospital acquired vancomycin-intermediate Staphylococcus aureus Mu50 after 24 hrs by microdilution method; settings: Mu50, 24 h; how it was run: as §2
[7] = Antifungal activity against Trametes versicolor after 3 to 5 days by photometric method; how it was run: as §3
[8] = Antifungal activity against Pyrenophora teres after 3 to 5 days by photometric method; how it was run: as §3
Botrytis cinerea = assay: Antifungal activity against Botrytis cinerea after 3 to 5 days by photometric method; settings: read-out: ED50 (the source's name); how it was run: as §3
Phytophthora infestans = assay: Antifungal activity against Phytophthora infestans after 3 to 5 days by photometric method; settings: read-out: ED50 (the source's name)
How it was run: (§4)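 Test compound in methanol with alkylaryl polyglycol ether emulsifier dried into wells. Liquid potato dextrose medium holding spores or mycelium of the fungus added. OD620 read before and after 3–5 days shaking at 20 °C, 85% relative humidity. ΔOD against untreated control fitted to a dose–response curve; ED50 (50% growth inhibition) given in ppm (μg/mL).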

Pyricularia oryzae = assay: Antifungal activity against Pyricularia oryzae after 3 to 5 days by photometric method; settings: read-out: ED50 (the source's name); how it was run: as §4
Zymoseptoria tritici = assay: Antifungal activity against Septoria tritici after 3 to 5 days by photometric method; settings: read-out: ED50 (the source's name); how it was run: as §3
Fusarium culmorum = assay: Antifungal activity against Fusarium culmorum after 3 to 5 days by photometric method; settings: read-out: ED50 (the source's name); how it was run: as §3
Aspergillus niger = assay: Antifungal activity against Aspergillus niger after 3 to 5 days by photometric method; settings: read-out: ED50 (the source's name); how it was run: as §3
Fusarium graminearum = assay: Antifungal activity against Gibberella zeae after 3 to 5 days by photometric method; settings: read-out: ED50 (the source's name); how it was run: as §4
[9] = Antifungal activity against Ustilago avenae after 3 to 5 days by photometric method; how it was run: as §3
Pythium aphanidermatum = assay: Antifungal activity against Pythium aphanidermatum after 3 to 5 days by photometric method; settings: read-out: ED50 (the source's name); how it was run: as §3
Staphylococcus aureus [10] = assay: Antimicrobial activity against Staphylococcus aureus SG511 after 24 hrs by broth microdilution method; settings: SG511, 24 h
How it was run: (§5)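 CLSI broth microdilution with 2-fold serial compound dilutions in half-concentrated Mueller−Hinton broth. Inoculum was 10⁵ cfu/mL. After 24 h at 37 °C, MIC was read as the lowest concentration inhibiting visible growth.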

Bacillus subtilis = assay: Antimicrobial activity against Bacillus subtilis 168 after 24 hrs by broth microdilution method; settings: subsp. subtilis str. 168 ; how it was run: as §5
Staphylococcus aureus [11] = assay: Antimicrobial activity against methicillin-resistant Staphylococcus aureus LT-1334 after 24 hrs by microdilution method; settings: LT-1334, 24 h
How it was run: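 Broth microdilution per CLSI with 2-fold serial compound dilutions. Growth and testing in half-concentrated Mueller–Hinton broth, inoculum 10⁵ cfu/mL. MIC read after 24 h at 37 °C as the lowest concentration inhibiting visible growth.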

Structure (SMILES)	MIC (Staphylococcus aureus [2]) [µg/mL]	MIC (Staphylococcus aureus [3]) [µg/mL]	ED50 [4] [µg/mL]	EC50 (Pseudomonas fluorescens) [µg/mL]	EC50 (Alternaria mali) [µg/mL]	ED50 [5] [µg/mL]	MIC (Staphylococcus aureus [6]) [µg/mL]	ED50 [7] [µg/mL]	ED50 [8] [µg/mL]	EC50 (Botrytis cinerea) [µg/mL]	EC50 (Phytophthora infestans) [µg/mL]	EC50 (Pyricularia oryzae) [µg/mL]	EC50 (Zymoseptoria tritici) [µg/mL]	EC50 (Fusarium culmorum) [µg/mL]	EC50 (Aspergillus niger) [µg/mL]	EC50 (Fusarium graminearum) [µg/mL]	ED50 [9] [µg/mL]	EC50 (Pythium aphanidermatum) [µg/mL]	also measured
COc1c(Cl)c(C)c(Cl)c(O)c1C1c2c(CC=C(C)C)c(O)cc(O)c2C(=O)N1Cc1ccccc1 (racemic)	> 50	–	–	–	–	–	–	–	–	–	–	–	–	–	–	–	–	–	MIC (Staphylococcus aureus [1]): > 50 µg/mL
CN[C@H](CC(C)C)C(=O)N[C@H]1C(=O)N[C@@H](CC(N)=O)C(=O)N[C@H]2C(=O)N[C@H]3C(=O)N[C@H](C(=O)N[C@H](C(=O)O)c4cc(O)cc(O)c4-c4cc3ccc4O)[C@H](O)c3ccc(c(Cl)c3)Oc3cc2cc(c3O[C@@H]2O[C@H](CO)[C@@H](O)[C@H](O)[C@H]2O[C@H]2C[C@](C)(N)[C@H](O)[C@H](C)O2)Oc2ccc(cc2Cl)[C@H]1O [VANCOMYCIN]	–	0.25 (≈ 0.173 µM)	–	–	–	–	–	–	–	–	–	–	–	–	–	–	–	–	–
COc1c(Cl)c(C)c(Cl)c(O)c1C(=O)c1c(Br)c(O)cc(O)c1Br	–	30 (≈ 59.9 µM)	> 50	> 50	> 50	> 50	30 (≈ 59.9 µM)	> 50	> 50	> 50	> 50	> 50	> 50	0.014 (≈ 0.0279 µM)	> 50	> 50	> 50	–	–
COc1cc(OC)c(CC=C(C)C)c(C(=O)c2c(OC)c(Cl)c(C)c(Cl)c2OC)c1Br	–	–	> 50	> 50	> 50	> 50	–	> 50	> 50	> 50	> 50	> 50	> 50	> 50	> 50	> 50	> 50	> 50	–
COc1cc(OC)c(CC=C(C)C)c(C(=O)c2c(O)c(Cl)c(C)c(Cl)c2OC)c1C=O	–	10 (≈ 21.4 µM)	> 50	> 50	> 50	22.5 (≈ 48.1 µM)	15 (≈ 32.1 µM)	> 50	5.4 (≈ 11.6 µM)	> 50	–	5 (≈ 10.7 µM)	> 50	1.2 (≈ 2.57 µM)	> 50	> 50	> 50	44.4 (≈ 95 µM)	–
COc1cc(OC)c(Br)c(C(=O)c2c(OC)c(Cl)c(C)c(Cl)c2OC)c1Br	–	–	> 50	> 50	> 50	> 50	–	> 50	42 (≈ 77.3 µM)	> 50	–	12.6 (≈ 23.2 µM)	> 50	2.2 (≈ 4.05 µM)	> 50	> 50	> 50	> 50	–
COc1c(Cl)c(C)c(Cl)c(O)c1C1OC(=O)c2c(O)cc(O)c(CC=C(C)C)c21 (racemic) [RAC-PESTALALACTONE]	–	25 (≈ 56.9 µM)	18.9 (≈ 43 µM)	> 50	> 50	> 50	–	13.1 (≈ 29.8 µM)	4.3 (≈ 9.79 µM)	> 50	–	> 50	> 50	> 50	> 50	> 50	> 50	> 50	–
COc1c(Cl)c(C)c(Cl)c(O)c1C(=O)c1c(C=O)c(O)cc(O)c1CC=C(C)C [PESTALONE]	16 (≈ 36.4 µM)	10 (≈ 22.8 µM)	33.9 (≈ 77.2 µM)	> 50	22.4 (≈ 51 µM)	22.4 (≈ 51 µM)	10 (≈ 22.8 µM)	> 50	2.2 (≈ 5.01 µM)	> 50	> 50	28.6 (≈ 65.1 µM)	26.7 (≈ 60.8 µM)	0.12 (≈ 0.273 µM)	> 50	> 50	> 50	> 50	MIC (Staphylococcus aureus [10]): 3.1 µg/mL (≈ 7.06 µM); MIC (Bacillus subtilis): 1.6 µg/mL (≈ 3.64 µM); MIC (Staphylococcus aureus [11]): 6.25 µg/mL (≈ 14.2 µM)
COc1c(Cl)c(C)c(Cl)c(O)c1C1NC(=O)c2c(O)cc(O)c(CC=C(C)C)c21 (racemic) [PESTALACHLORIDE A]	10 (≈ 22.8 µM)	–	> 50	> 50	> 50	> 50	–	> 50	33.1 (≈ 75.5 µM)	> 50	> 50	> 50	> 50	31.9 (≈ 72.8 µM)	> 50	> 50	> 50	> 50	MIC (Staphylococcus aureus [1]): 10 µg/mL (≈ 22.8 µM)
COc1c(Cl)c(C)c(Cl)c(O)c1C(=O)c1cc(O)cc(O)c1CC=C(C)C [DEFORMYL-PESTALONE]	–	5 (≈ 12.2 µM)	–	–	–	–	5 (≈ 12.2 µM)	–	–	–	–	–	–	–	–	–	–	–	–
COc1c(Cl)c(C)c(Cl)c(O)c1C(=O)c1cc(O)cc2c1CCC(C)(C)O2	–	7 (≈ 17 µM)	–	–	–	–	7 (≈ 17 µM)	–	–	–	–	–	–	–	–	–	–	–	–
COc1c(Cl)c(C)c(Cl)c(O)c1C1c2c(CC=C(C)C)c(O)cc(O)c2C(=O)N1C (racemic)	> 50	–	–	–	–	–	–	–	–	–	–	–	–	–	–	–	–	–	MIC (Staphylococcus aureus [1]): > 50 µg/mL
